Active and inactive are the calls of the source. The rule behind the calls is not given here.

For data set [1], the system named is Mus musculus. Briefly: Anticonvulsant activity in Swiss albino mouse assessed as protection against subcutaneous pentylenetetrazole-induced seizures at 100 mg/kg, ip administered 0.5 hrs prior to PTZ challenge and measured after 30 mins. The format is functional. In outline:
(§1)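 Male Swiss Albino mice (25–30 g), 6 per group, dosed i.p. with drugs in sterile saline, then challenged with PTZ 85 mg/kg s.c. (CD97), given at 10 ml/kg, 0.5 h or 4 h later. Each animal is observed singly for seizures. Protection is scored as protected/total animals.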

Data set [2] has as its target T1, Prostaglandin G/H synthase 2 (Homo sapiens) (UniProt P35354).
T1 sequence (whole entry): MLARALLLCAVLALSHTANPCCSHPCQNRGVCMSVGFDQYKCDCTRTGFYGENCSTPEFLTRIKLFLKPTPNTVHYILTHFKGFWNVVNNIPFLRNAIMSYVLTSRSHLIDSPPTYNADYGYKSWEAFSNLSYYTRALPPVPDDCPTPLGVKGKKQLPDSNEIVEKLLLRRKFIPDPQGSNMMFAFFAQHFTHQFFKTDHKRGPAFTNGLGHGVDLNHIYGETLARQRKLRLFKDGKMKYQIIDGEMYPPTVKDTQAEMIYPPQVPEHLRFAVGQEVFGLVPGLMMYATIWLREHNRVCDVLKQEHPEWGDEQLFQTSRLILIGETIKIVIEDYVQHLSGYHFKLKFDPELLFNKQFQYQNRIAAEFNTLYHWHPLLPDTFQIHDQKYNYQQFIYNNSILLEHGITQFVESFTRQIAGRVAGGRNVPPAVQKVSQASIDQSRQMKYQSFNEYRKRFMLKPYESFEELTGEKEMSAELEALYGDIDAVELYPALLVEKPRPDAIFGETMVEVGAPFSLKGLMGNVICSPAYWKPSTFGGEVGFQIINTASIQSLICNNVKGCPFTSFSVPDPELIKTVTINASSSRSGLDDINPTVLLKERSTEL
Briefly: Inhibition of human recombinant COX2 at 10 uM using arachidonic acid as substrate preincubated for 5 mins followed by substrate addition and measured after 2 mins by ADPH probe-based fluorescence assay relative to control. In outline: (§2)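 Kit assay in 100 mM Tris-HCl pH 8.0. Enzyme, heme and inhibitor (DMSO stocks) are incubated 5 min at room temperature. ADPH is added, then arachidonic acid starts the reaction. After 2 min, fluorescence is read at ex 535/em 590 nm. Percent inhibition is taken versus the 100% activity well, background wells included. IC50 is derived from percentage inhibition, mean of three independent experiments.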

For data set [3], the system named is Rattus norvegicus. Briefly: Toxicity in Wistar rat assessed as basophils level at 200 mg/kg, po for 14 days (reference value: 0 +/0%). The format is organism-based. Particulars: in vivo, 336 h.
Data set [4] has as its system Rattus norvegicus. Briefly: Antiepileptic activity in rat model of PTZ-induced epileptiogenesis kindling model assessed as decrease of seizure severity at 30 mg/kg, ip measured up to 28 days. It counts as functional, organism-based. The method in brief: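 Adult male Wistar rats receive PTZ 40 mg/kg i.p. on alternate days for 28 days plus daily i.p. treatment. After each PTZ injection, rats are observed singly for 45 min and scored on the revised Racine scale (stages to 6). Group mean score per week, ±S.D. Statistics are repeated-measures ANOVA with Tukey's test.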

Data set [5] deals with Mus musculus. Briefly: Anticonvulsant activity in Swiss albino mouse assessed as protection against subcutaneous pentylenetetrazole-induced seizures at 30 mg/kg, ip administered 0.5 hrs prior to PTZ challenge and measured after 30 mins. The format is functional. In outline: as §1
Data set [6] has as its system Rattus norvegicus. The experiment in a line: Toxicity in Wistar rat assessed as RBC level at 200 mg/kg, po for 14 days (reference value: 8.19 +/- 0.648 10^6/mm3). The format is organism-based. The note with it: in vivo, 336 h.
Data set [7] concerns the target T2, Prostaglandin G/H synthase 1 (Ovis aries) (UniProt P05979).
T2 sequence (whole entry): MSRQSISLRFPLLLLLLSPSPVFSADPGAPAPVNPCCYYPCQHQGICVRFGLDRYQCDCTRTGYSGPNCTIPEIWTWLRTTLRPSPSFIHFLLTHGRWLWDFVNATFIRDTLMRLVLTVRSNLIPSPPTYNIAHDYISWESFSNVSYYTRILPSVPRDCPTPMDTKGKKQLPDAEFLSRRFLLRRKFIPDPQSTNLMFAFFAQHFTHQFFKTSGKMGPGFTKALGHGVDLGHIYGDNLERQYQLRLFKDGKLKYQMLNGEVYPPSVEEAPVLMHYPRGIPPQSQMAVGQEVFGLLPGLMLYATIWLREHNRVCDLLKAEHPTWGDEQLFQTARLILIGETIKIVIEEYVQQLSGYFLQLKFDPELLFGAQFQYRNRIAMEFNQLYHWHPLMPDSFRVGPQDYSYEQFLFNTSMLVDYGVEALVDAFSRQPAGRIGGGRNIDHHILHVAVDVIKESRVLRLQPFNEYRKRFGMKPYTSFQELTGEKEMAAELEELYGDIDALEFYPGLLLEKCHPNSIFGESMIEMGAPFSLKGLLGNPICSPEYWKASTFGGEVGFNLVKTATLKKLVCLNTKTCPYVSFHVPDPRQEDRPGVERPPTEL
Briefly: Inhibition of ovine COX1 at 10 uM using arachidonic acid as substrate preincubated for 5 mins followed by substrate addition and measured after 2 mins by ADPH probe-based fluorescence assay relative to control. In outline:
as §2

Data set [8] concerns Mus musculus. Briefly: Anticonvulsant activity in Swiss albino mouse assessed as protection against subcutaneous pentylenetetrazole-induced seizures at 5 mg/kg, ip administered 3 hrs prior to PTZ challenge and measured after 30 mins. The format is functional. The note with it: in the assay text read “30 mg/kg” for “5 mg/kg”. The method in brief:
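Mice get a single i.p. dose, then PTZ 85 mg/kg s.c. at 0.5, 1, 2, 3, 4 or 6 h after dosing. Seizure protection is recorded at each interval as percentage of six Swiss Albino mice protected.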

For data set [9], the system named is Rattus norvegicus. The experiment in a line: Anxiolytic activity in ip dosed PTZ-kindled Wistar rat assessed as time spent in light zone by light-dark test (reference value: 3.05 +/- 1.25%). The format is functional.
Data set [10] deals with Rattus norvegicus. Briefly: Toxicity in Wistar rat assessed as effect on potassium level at 200 mg/kg, po for 14 days. It counts as organism-based. Particulars: in vivo, 336 h.
The test system of data set [11] is Mus musculus. Briefly: Anticonvulsant activity in Swiss albino mouse assessed as protection against subcutaneous pentylenetetrazole-induced seizures at 300 mg/kg, ip administered 4 hrs prior to PTZ challenge and measured after 30 mins. The format is functional. The method in brief:
as §1

Data set [12] relates to Rattus norvegicus. Briefly: Toxicity in Wistar rat assessed as eosinophil level at 200 mg/kg, po for 14 days (reference value: 2.67 +/- 0.58%). The format is organism-based. The note with it: in vivo, 336 h.
Data set [13] relates to Rattus norvegicus. Briefly: Anxiolytic activity in ip dosed PTZ-kindled Wistar rat assessed as time spent in dark zone by light-dark test (reference value: 96.9 +/- 1.25%). The format is functional.
Data set [14] has as its system Rattus norvegicus. Briefly: Cognitive enhancing effect in ip dosed PTZ-kindled rat assessed as decrease in ratio of second interaction trial to first interaction time by social recognition test (reference value: 0.928 +/- 0.234). The format is functional.
Data set [15] concerns Rattus norvegicus. Briefly: Toxicity in Wistar rat assessed as effect on total bilirubin level at 200 mg/kg, po for 14 days. It counts as organism-based. The note with it: in vivo, 336 h. In outline:
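Normal Wistar rats are given 200 mg/kg orally for 14 days, with vehicle-treated controls. Serum liver markers (SGOT, SGPT, ALP, total protein, total bilirubin) and renal markers (urea, creatinine, uric acid) are then measured, mean ± S.D.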

The test system of data set [16] is Mus musculus. Briefly: Anticonvulsant activity in Swiss albino mouse assessed as protection against subcutaneous pentylenetetrazole-induced seizures at 100 mg/kg, ip administered 4 hrs prior to PTZ challenge and measured after 30 mins. The format is functional. The method in brief:
as §1

Take `Cc1ccc(NC(=S)NNC(=O)Nc2ccc(S(C)(=O)=O)cc2)cc1`: the Activity stood at 67% in the data set with Mus musculus [1]; 0.5% in the data set on Rattus norvegicus [3]; 83% with Mus musculus [5]; 7.34 ×10⁶ /mm3 with Rattus norvegicus [6]; 83% in the data set on Mus musculus [8]; 13.3% in the data set on Rattus norvegicus [9]. In addition, the Activity entry in the data set with Rattus norvegicus [10] is given as “Non-Toxic”; in the data set with Mus musculus [11], 83%; with Rattus norvegicus [12], 2.5%; in the data set on Rattus norvegicus [13], 86.6%; in the data set with Rattus norvegicus [15] it was “Non-Toxic”; in the data set with Mus musculus [16], 83%. Besides, the inhibition in data set [2] was 75%. For the same compound, the outcome with Rattus norvegicus [4] was Active. Besides, in [7], the inhibition result was “inactive”. Moreover, the Ratio in the data set with Rattus norvegicus [14] came to 0.561.

For the origin of these results see ChEMBL document CHEMBL4152211, “Discovery of novel Methylsulfonyl phenyl derivatives as potent human Cyclooxygenase-2 inhibitors with effective anticonvulsant action: Design, synthesis, in-silico, in-vitro and in-vivo evaluation” (Eur J Med Chem, 2018).
